According to ChEMBL document CHEMBL4823259, “Bufadienolides from the Eggs of the Toad Bufo bufo gargarizans and Their Antimelanoma Activities” (J Nat Prod, 2021):
Calls of active or inactive are those of the source. The calls are words filed in the database; no cut-off is given here.

Key:
Danio rerio [1] = species on record: Danio rerio; assay: Antiangiogenic activity in transgenic Tg(fli1:GFP) zebra fish embryo assessed as reduction in intersegmental blood vessels at 20 uM measured at 48 hrs postfertilization by fluorescence microscopy; assay type: functional, organism-based
Outline: (§1)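 Tg:Fli1-GFP embryos selected at 12 hpf, 30 per well, 28.5 °C in E3 medium, exposed to compound (20 μM); chorions broken at 24 hpf; at 48 hpf ISVs and angiogenic sprouts counted by fluorescence microscopy. Sorafenib (1 μM) positive control; mean, SD; one-way ANOVA with Tukey post hoc test.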

[2] = Toxicity in zebra fish larvae at 100 uM measured at 48 hpf by stereomicroscopic analysis; parameters: species or system Danio rerio; details: zebrafish, 48 h
Outline: (§2)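 Zebrafish larvae at 48 hpf, kept at 28.5 °C in E3 medium, treated with compound; survival and pathological changes (e.g. pericardial edema) checked by stereomicroscope every 12 h.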

SK-MEL [3] = assay: Cytotoxicity against human SK-MEL cells assessed as reduction in cell viability measured after 48 hrs by MTT assay; assay type: functional, cell-based
Outline: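 MTT assay: SK-MEL-1 cells (DMEM, 10% FBS, 37 °C, 5% CO2) seeded 10⁴/well for 24 h, then exposed to a range of concentrations for 48 h; MTT added for 4 h at 37 °C, formazan dissolved in DMSO, absorbance 570 nm. IC50 as mean ± SD, three independent experiments.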

[4] = molecular target: Vascular endothelial growth factor receptor 2 (Danio rerio) (UniProt Q5GIT4); assay: Inhibition of VEGFR2 mediated angiogenesis in transgenic Tg(flk1:GFP) zebra fish embryo at 20 uM measured at 48 hrs postfertilization by fluorescence microscopy
Chain of Vascular endothelial growth factor receptor 2 (Danio rerio) (Q5GIT4 whole entry): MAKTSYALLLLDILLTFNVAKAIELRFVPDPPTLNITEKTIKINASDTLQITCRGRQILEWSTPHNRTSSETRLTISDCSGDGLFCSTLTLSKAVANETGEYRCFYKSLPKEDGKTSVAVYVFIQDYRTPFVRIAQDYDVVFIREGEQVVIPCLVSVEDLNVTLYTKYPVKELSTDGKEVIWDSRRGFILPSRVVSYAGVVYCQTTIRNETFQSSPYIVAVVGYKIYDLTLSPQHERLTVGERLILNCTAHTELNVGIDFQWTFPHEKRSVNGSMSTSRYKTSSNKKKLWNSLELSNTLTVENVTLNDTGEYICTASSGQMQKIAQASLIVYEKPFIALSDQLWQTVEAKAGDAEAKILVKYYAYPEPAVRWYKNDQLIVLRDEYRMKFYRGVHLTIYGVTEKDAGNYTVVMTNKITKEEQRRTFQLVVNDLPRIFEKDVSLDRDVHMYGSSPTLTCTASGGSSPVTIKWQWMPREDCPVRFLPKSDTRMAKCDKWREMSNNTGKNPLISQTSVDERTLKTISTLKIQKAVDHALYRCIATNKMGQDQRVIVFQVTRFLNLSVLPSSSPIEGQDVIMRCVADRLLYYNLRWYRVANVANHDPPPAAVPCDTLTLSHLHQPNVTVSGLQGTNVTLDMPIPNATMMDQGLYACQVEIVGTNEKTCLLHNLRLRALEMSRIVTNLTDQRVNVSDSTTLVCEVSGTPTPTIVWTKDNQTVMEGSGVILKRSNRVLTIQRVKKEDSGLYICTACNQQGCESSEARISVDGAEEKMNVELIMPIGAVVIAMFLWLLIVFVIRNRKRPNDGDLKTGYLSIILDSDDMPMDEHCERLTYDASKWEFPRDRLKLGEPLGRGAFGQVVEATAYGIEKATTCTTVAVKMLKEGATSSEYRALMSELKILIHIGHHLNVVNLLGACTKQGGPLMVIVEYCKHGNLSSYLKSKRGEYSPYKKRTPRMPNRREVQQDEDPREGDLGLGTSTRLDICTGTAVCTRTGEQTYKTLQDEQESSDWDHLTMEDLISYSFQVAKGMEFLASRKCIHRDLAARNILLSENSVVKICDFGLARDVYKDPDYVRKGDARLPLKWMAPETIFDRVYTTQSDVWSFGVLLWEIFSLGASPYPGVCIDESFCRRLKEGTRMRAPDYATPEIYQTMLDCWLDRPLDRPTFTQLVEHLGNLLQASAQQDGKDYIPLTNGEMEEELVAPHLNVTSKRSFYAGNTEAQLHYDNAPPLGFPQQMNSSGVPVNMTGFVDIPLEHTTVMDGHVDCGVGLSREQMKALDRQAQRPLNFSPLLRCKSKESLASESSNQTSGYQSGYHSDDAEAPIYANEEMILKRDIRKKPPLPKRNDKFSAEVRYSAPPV
Outline: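 Tg:Flk1-GFP (VEGFR2 reporter) embryos treated from 12 hpf at 20 μM, 28.5 °C in E3 medium; chorions removed at 24 hpf; ISV and sprout numbers counted at 48 hpf under fluorescence microscope. Sorafenib (1 μM) positive control; one-way ANOVA, Tukey post hoc test.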

Danio rerio [5] = species on record: Danio rerio; assay: Antiangiogenic activity in transgenic Tg(fli1:GFP) zebra fish embryo assessed as reduction in angiogenic sprouts at 20 uM measured at 48 hrs postfertilization by fluorescence microscopy; assay type: functional, organism-based; outline: as §1
SK-MEL [6] = assay: Induction of apoptosis in human SK-MEL cells assessed as increase in cleaved PARP level at 0.5 to 1 uM incubated for 48 hrs by Western blot analysis; assay type: functional, cell-based; details: dose 0.5-1 µM
Outline: (§3)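 SK-MEL-1 cells seeded 3 × 10⁵/well for 24 h, treated 48 h; lysed in RIPA buffer with protease and phosphatase inhibitors 15 min at 4 °C; 20 μg protein by SDS-PAGE, PVDF transfer, PARP immunoblot with ECL detection; β-actin loading control. Sorafenib (10 μM) positive control.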

[7] = Toxicity in zebra fish larvae assessed as death at 100 uM measured at 48 hpf by stereomicroscopic analysis; parameters: species or system Danio rerio; details: zebrafish, 48 h; outline: as §2
[8] = Toxicity in zebra fish larvae assessed as pericardial edema at 100 uM measured at 48 hpf by stereomicroscopic analysis; parameters: species or system Danio rerio; details: zebrafish, 48 h; outline: as §2
[9] = Toxicity in zebra fish larvae assessed as curved tail at 100 uM measured at 48 hpf by stereomicroscopic analysis; parameters: species or system Danio rerio; details: zebrafish, 48 h; outline: as §2
SK-MEL [10] = assay: Anti-melanoma activity against human SK-MEL cells xenografted in yolk of zebra fish at 10 uM measured after 48 hrs by CM-Dil staining based fluorescence microscopic analysis; assay type: functional, cell-based
Outline: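 SK-MEL-1 cells prelabelled with CM-DiI (2 μM) microinjected into superficial yolk near perivitelline space of 2 dpf zebrafish embryos; treated 48 h at 28.5 °C; CM-DiI fluorescence of tumour mass imaged by fluorescence microscopy in immobilized fish. Sorafenib (0.5 μM) positive control.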

SK-MEL [11] = assay: Induction of apoptosis in human SK-MEL cells assessed as increase in cleaved PARP level at 0.1 to 0.5 uM incubated for 48 hrs by Western blot analysis; assay type: functional, cell-based; details: dose 0.1-0.5 µM; outline: as §3
SK-MEL [12] = assay: Induction of apoptosis in human SK-MEL cells assessed as increase in cleaved PARP level at 0.2 to 0.8 uM incubated for 48 hrs by Western blot analysis; assay type: functional, cell-based; details: dose 0.2-0.8 µM; outline: as §3
SK-MEL [13] = assay: Anti-melanoma activity against human SK-MEL cells xenografted in yolk of zebra fish at 0.5 uM measured after 48 hrs by CM-Dil staining based fluorescence microscopic analysis; assay type: functional, cell-based
Outline: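 SK-MEL-1 cells were prestained with CM-DiI (2 μM) and microinjected into the superficial yolk near the perivitelline space of 2 dpf zebrafish. Embryos were kept in E3 medium, treated for 48 h at 28.5 °C, then immobilized. CM-DiI fluorescence was imaged by fluorescence microscopy alongside bright field, and the melanoma area was outlined.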

SK-MEL [14] = assay: Induction of apoptosis in human SK-MEL cells assessed as increase in cleaved PARP level at 10 uM incubated for 48 hrs by Western blot analysis; assay type: functional, cell-based
Outline: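 SK-MEL-1 cells (DMEM, 10% FBS, 37 °C, 5% CO2) were seeded at 3 × 10⁵/well for 24 h, then treated for 48 h. They were lysed in RIPA buffer with PMSF, orthovanadate, DTT and phosphatase inhibitor for 15 min at 4 °C, and protein was quantified by BCA. 20 μg was run on SDS-PAGE and blotted to PVDF, with primary antibody overnight at 4 °C and secondary 1 h at room temperature. Detection was by ECL, with β-actin as loading control.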

| SMILES | Activity (Danio rerio [1]) | Activity [2] | IC50 (SK-MEL [3]) [nM] | Activity (Danio rerio [5]) | Activity [7] | Activity [8] | Activity [9] | other results |
| --- | --- | --- | --- | --- | --- | --- | --- | --- |
| C[C@]12CC[C@H]3[C@@H](CC[C@]4(O)C[C@@H](O)CC[C@]34O)[C@@]1(O)CC[C@@H]2c1ccc(=O)oc1 | Active | Non-Toxic | 910 | Active |  |  |  | Activity [4]: inactive; Activity (SK-MEL [6]): inactive |
| C[C@]12CC[C@@H]3C4=C(C[C@H]3[C@@]1(O)CC[C@@H]2c1ccc(=O)oc1)C(=O)C=CCC4 | inactive |  | 3300 | inactive | Toxic | Toxic | Toxic |  |
| C[C@]12CC[C@H]3[C@@H](CC[C@]4(O)C[C@@H](O)CC[C@]34C(=O)O)[C@@]1(O)CC[C@@H]2c1ccc(=O)oc1 | inactive | Non-Toxic | 290 | inactive |  |  |  |  |
| C[C@]12CC[C@H](O)C[C@@]1(O)CC[C@@H]1[C@@H]2CC[C@]2(C)[C@@H](c3ccc(=O)oc3)CC[C@]12O [TELOCINOBUFAGIN] | inactive |  | 50 | inactive | Toxic | Toxic | Toxic | Activity (SK-MEL [10]): Active; Activity (SK-MEL [11]): Active |
| C[C@]12CC[C@H]3[C@@H](CC[C@]4(O)C[C@@H](O)CC[C@]34C=O)[C@@]1(O)CC[C@@H]2c1ccc(=O)oc1 | Active |  | 96 | Active |  | Toxic |  | Activity [4]: inactive; Activity (SK-MEL [12]): inactive |
| C[C@]12CC[C@@H]3[C@H]4CC[C@H](O)C[C@@]4(O)CC[C@H]3[C@]13O[C@@H]3C[C@@H]2c1ccc(=O)oc1 | inactive |  | 3600 | inactive | Toxic | Toxic | Toxic |  |
| C[C@]12CC[C@@H]3[C@H]4CC[C@H](O)C[C@@]4(O)CC[C@H]3[C@@]1(O)CC[C@@H]2c1ccc(=O)oc1 |  |  | 280 |  |  |  |  |  |
| C[C@]12CC[C@H](O)C[C@@]1(O)CC[C@@H]1[C@@H]2CC[C@]2(C)[C@@H](c3ccc(=O)oc3)[C@@H](O)C[C@]12O | inactive | Non-Toxic | 700 | inactive |  |  |  |  |
| CNC(=O)c1cc(Oc2ccc(NC(=O)Nc3ccc(Cl)c(C(F)(F)F)c3)cc2)ccn1 [SORAFENIB] |  |  | 10000 |  |  |  |  | Activity (SK-MEL [13]): Active; Activity (SK-MEL [14]): inactive |
